In the RNAGym collection of RNA variant scans (doi:10.1126/science.aae0568):
Fewer inactive variants are shown than the library holds.

B1: tRNA (parent)
chain: GUUCCGUUGGCGUAAUGGUAACGCGUCUCCCUCCUAAGGAGAAGACUGCGGGUUCGAGUCCCGUACGGAACG

Variants of: B1
Assay: yeast fitness relative to wild type (ratio to wild type); higher = fitter; tRNA-Arg(CCU), competitive growth, 37 C, YPD
Outline: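 The tRNA-Arg(CCU) gene variants were made by chemical synthesis with a 3% per-site mutation rate at 69 sites and inserted at the native genomic locus of Saccharomyces cerevisiae. After pooling, the strains were competed in YPD at 37°C for 24 hours in six parallel replicates. Gene amplicons from the start population and each end population were read by 100-nucleotide paired-end sequencing, and Darwinian fitness relative to wild type was taken from genotype frequency changes. Genotypes needed ≥ 100 starting reads, and estimates < 0.5 were set to 0.5.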

Point of comparison: C24G C34G, yeast fitness 0.55. Against it:
- C24A G44A U54C G56C — lower, ≤ 0.5
- C24G C31A C66U — lower, ≤ 0.5
- C24G C30A G44C U47C — higher, 0.567
- C24G A43G — higher, 0.573
- C24A G48A U53G G67C — lower, ≤ 0.5
- C24G C30U C34A A45G G51A — lower, ≤ 0.5
- C24G A36C A57C A69U A70C — lower, ≤ 0.5
- C24G C30U C34A G51A — lower, 0.542
- C24G C27U A40U A57G C62G — lower, ≤ 0.5
- C24G C29U G51C — higher, 0.576
- C24A U26G A43C C60U C62G G63A C66G A69G — lower, ≤ 0.5
- C24A U26A C31A — lower, 0.544
- C24G A36U A40G U64C — lower, ≤ 0.5
- C24G A40C A45U — lower, ≤ 0.5
- C24G C27U C33U G50C G63A G68A — lower, 0.528
- C24G A43G C49U C55G — higher, 0.643
- C24G C34G A69U — lower, ≤ 0.5
- C24G A36C C49U A70C — lower, ≤ 0.5
- C24A G68U — higher, 0.654
- C24G C30U C31U C61U G67C — lower, ≤ 0.5
- C24G C33G U53C C55U — higher, 0.567
- C24G C46U — higher, 0.654
- C24G C46A — higher, 0.937
- C24A C61U G67A — lower, ≤ 0.5
- C24A U59C — higher, 0.553
- C24G A36G U64C A65U — lower, ≤ 0.5
- C24G C49G C55A — lower, ≤ 0.5
- C24G C30A G44C U47C U59A A69C A70C — higher, 0.884
- C24A C66G — lower, 0.548
- C24G C29U U35C — lower, ≤ 0.5
- C24A G67A — higher, 0.709
- C24A G67U — higher, 0.669
- C24A G67C — higher, 0.74
- C24G C30A C62G — lower, ≤ 0.5
- C24G C27U C62U A70U — lower, ≤ 0.5
- C24A U28C — higher, 0.568
- C24A U32C G39C A70C — lower, ≤ 0.5
- C24G C29U G50A — lower, ≤ 0.5
- C24G A36G A45G A65U — lower, ≤ 0.5
- C24A G39A C60A C66U — lower, ≤ 0.5
- C24G A36C A42U A43G — lower, ≤ 0.5
- C24G A37G G58A G67A — lower, ≤ 0.5
- C24G A36C A40G A45U — lower, ≤ 0.5
- C24A G48C — higher, 0.621
- C24G C30U U32A A45G C62U — lower, ≤ 0.5
- C24G C31G A43U — higher, 0.596
- C24A U26A C31A C62A — lower, ≤ 0.5
- C24A G25C U47A — lower, ≤ 0.5
- C24G A69C — higher, 0.617
- C24G A37U A42G — lower, ≤ 0.5
- C24G C27U A40U U59C G68A — higher, 0.582
- C24G C31G A36G G44A A69G — lower, ≤ 0.5
- C24G C30U A43U — lower, 0.549
- C24G C49A — lower, ≤ 0.5
- C24A C61U — higher, 0.718
- C24G C31A — lower, 0.526
- C24G C31U — higher, 0.571
- C24G C27A A45C C62G C66U — lower, ≤ 0.5
- C24G C31G A36G A65U — lower, ≤ 0.5
- C24G A65U — higher, 0.742
- C24G A36G A57C C61U — lower, ≤ 0.5
- C24G A40G A43G — lower, ≤ 0.5
- C24A G56A — higher, 0.711
- C24G C30U G44C — lower, ≤ 0.5
- C24G A36C C55U — lower, ≤ 0.5
- C24G A36C U54G — lower, ≤ 0.5
- C24G C30A U47C G63A — lower, ≤ 0.5
- C24G C31A A42G A43U — lower, ≤ 0.5
- C24G C27G A37G — higher, 0.575
- C24G A42U C49U — lower, ≤ 0.5
- C24G C31A C33U U35A A57G — lower, 0.529
- C24G C29G C33U — lower, ≤ 0.5
- C24G A43C C46G U53G C61U — lower, ≤ 0.5
- C24A U28C C61A — lower, ≤ 0.5
- C24G C30G G39A G52A C55U — lower, ≤ 0.5
- C24G C30U C31A — lower, ≤ 0.5
- C24G A37C A57U — lower, ≤ 0.5
- C24A U26A C31A C55A U64C — lower, ≤ 0.5
- C24G C34G U53A — higher, 0.552
- C24G C27U A40U U59C — lower, ≤ 0.5
- C24A G56C C61G — lower, ≤ 0.5
- C24G C30G G52A C60A — lower, ≤ 0.5
- C24G C46U A69U — higher, 0.595
- C24G A36G A45G — lower, ≤ 0.5
- C24G C33U U47G — lower, ≤ 0.5
- C24A U26C U54A C60U A69C — higher, 0.819
- C24G C31G G50A G68C — lower, ≤ 0.5
- C24A G44C C49A C60U A69C — higher, 0.599
- C24G C34U U35A A65U — higher, 0.578
- C24G C46U A70U — higher, 0.642
- C24G A37U C55U G67C — lower, ≤ 0.5
- C24A U54C — higher, 0.634
- C24G A70C — higher, 0.666
- C24G C27U A37G — lower, 0.536
- C24G A36G C61A — lower, ≤ 0.5
- C24G A36C A40C A42U — lower, ≤ 0.5
- C24A U35G G52A U64A — lower, 0.514
- C24G C27U C33U G50C — lower, ≤ 0.5
- C24G C27U C33U G50A — lower, ≤ 0.5
- C24G C33U A70G — lower, ≤ 0.5
- C24G C27U C33U G52C A65G — lower, ≤ 0.5
- C24G A37G A43U C62G — higher, 0.77
- C24A U26G C61U — lower, ≤ 0.5
- C24A U26A — higher, 0.57
- C24G A42C C66U — lower, ≤ 0.5
- C24G C30G C31U U35A A36U G44A G63C — higher, 0.86
- C24A C62U A70C — lower, ≤ 0.5
- C24A C62U A70U — lower, 0.543
- C24G C31G C61G — lower, 0.507
- C24G C30U C46A — higher, 0.616
- C24G A42U — higher, 0.559
- C24G A45C — higher, 0.629
- C24G A45U — higher, 0.557
- C24G A45G — higher, 0.637
- C24G A37U U47A — lower, ≤ 0.5
- C24G C33U A37U C49G U64C — lower, ≤ 0.5
- C24G A45U G67A — lower, ≤ 0.5
- C24G C31U C33G — lower, ≤ 0.5
- C24A G48C A70U — lower, ≤ 0.5
- C24A U26G A43C U64C — lower, ≤ 0.5
- C24A G39C G51A G63A — lower, ≤ 0.5
- C24A U26A C55A — lower, ≤ 0.5
- C24A U32A G50C — lower, ≤ 0.5
- C24G C34U U53C C55G C62A — lower, ≤ 0.5
- C24G C33U A37U G67A — lower, ≤ 0.5
- C24G C31U G50C C60G G63A — lower, 0.545
- C24G A40C — higher, 0.601
- C24G A40G — higher, 0.647
- C24G C29A C30U G50A C62U — lower, ≤ 0.5
- C24G C31U C55A — lower, ≤ 0.5
- C24G A40G G50C — higher, 0.599
- C24G A36C — lower, 0.531
- C24G A36U — lower, ≤ 0.5
- C24G C31A U64A — lower, ≤ 0.5
- C24G C33G A36C A37C A42C — lower, 0.505
- C24A G48A U53G — lower, ≤ 0.5
- C24G A37G C61U — lower, ≤ 0.5
- C24A U26G A43C C62G G63A C66G A69G — lower, 0.531
- C24A U32A C55A G68C — lower, ≤ 0.5
- C24G C33G G51A U53A G56A G67C — lower, 0.541
- C24G C33U C61A A69U — lower, ≤ 0.5
- C24A U47G G68A — lower, ≤ 0.5
- C24G C27U C33U G50C A69U — lower, ≤ 0.5
- C24G C33G A36C A37C A42C A65U — lower, ≤ 0.5
- C24G C49G A70U — lower, ≤ 0.5
- C24G C29A A43U G68C — higher, 0.561
- C24G C49U C55G — lower, ≤ 0.5
- C24G A36G U53A — higher, 0.555
- C24G C30U C61G — lower, ≤ 0.5
- C24G C27U — higher, 0.73
- C24G C27A — higher, 0.616
- C24G C30G G39A — higher, 0.593
- C24A G51A C60U G67A — lower, ≤ 0.5
- C24G C29A G50C A57C — lower, ≤ 0.5
- C24G A37G G67C — lower, 0.549
- C24G C34G G44C — lower, ≤ 0.5
- C24G C29A A43U A57G G68C — lower, ≤ 0.5
- C24G C29U G51C A70U — lower, ≤ 0.5
- C24G C29G A37G G52A C62U — lower, ≤ 0.5
- C24G C55U G67C — lower, ≤ 0.5
- C24G A42G A43U U47A — higher, 0.635
- C24A U47G G58A C62A — lower, ≤ 0.5
- C24A G25C — higher, 0.702
- C24A G25A U35A — lower, ≤ 0.5
- C24G A37G C55U — lower, ≤ 0.5
- C24A G41A G44A U53A C66U — lower, ≤ 0.5
